Most compounds without a hit are left out; they make up all but 2.6% or so of the library.
MC4R antag cAMP = human MC4R antagonism in cAMP assay. MC4R-expressing cells, MTII-stimulated cAMP, LANCE TR-FRET. inhibition, % at 6.5 µM. actives 0.48% (n = 360,000). AID 540295;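 active = inhibition above its plate's cutoff, the mean of tested wells on that plate plus 3 SD, cut at about 29% in these data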
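Assay system: U2OS cells stably expressing human melanocortin 4 receptor (MC4R) / Dosing: 6.5 µM / Timing: compound 30 min, challenge 1 h, detection 1 h / Measured by: Eu-cAMP/anti-cAMP TR-FRET, emission 671 nm / Replicates: singlicate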
EP2 modulator = modulators of human EP2 prostaglandin E2 receptor; actives 0.83% (n = 260,000); AID 940; EP2-expressing cells, cAMP HTRF FRET, PGE2 co-stimulation; P43116; induction, % at 25 µM;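 active = compounds whose cAMP rise, as percent of the full-agonist control response, exceeds 60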;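 also: rat C6 glioma line stably carrying human EP2 under a CMV promoter; the protocol text gives 20 µM as final concentration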
Target sequence (P43116 whole entry, looked up): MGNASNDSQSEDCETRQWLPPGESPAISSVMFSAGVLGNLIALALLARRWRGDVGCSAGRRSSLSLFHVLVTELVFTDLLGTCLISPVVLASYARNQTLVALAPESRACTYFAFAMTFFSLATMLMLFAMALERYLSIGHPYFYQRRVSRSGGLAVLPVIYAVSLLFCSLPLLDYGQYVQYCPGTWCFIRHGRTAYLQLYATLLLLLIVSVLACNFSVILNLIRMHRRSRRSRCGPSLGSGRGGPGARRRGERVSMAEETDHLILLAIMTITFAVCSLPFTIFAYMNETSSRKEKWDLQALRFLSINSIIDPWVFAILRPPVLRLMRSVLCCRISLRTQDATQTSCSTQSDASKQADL
Granule exo inh = lytic granule exocytosis inhibition; TALL-104 LAMP-1 surface exposure, flow cytometry; cells stimulated with thapsigargin and PMA; inhibition, % at 10 µM; actives 0.66% (n = 360,000); AID 651702;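 active = inhibition above about 55%, limit read from the data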
MC4R barr agon = agonists of human melanocortin 4 receptor (MC4R) beta-arrestin; actives 0.98% (n = 360,000); P32245; activation, % at 8.9 µM; U2OS MC4R beta-arrestin complementation, luminescence; percent of melanotan II response, DMSO zero;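 active = activation above a per-plate cutoff, the mean activation of sample wells on that plate plus 3 SD, cut at about 8% in these data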
EP2 antag = EP2 receptor (human) inhibition; C6 glioma cells expressing human EP2, cAMP TR-FRET; cells stimulated with saturating PGE2; inhibition, % at 25 µM; P43116; actives 0.52% (n = 260,000);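 active = percent inhibition above 40 after rounding to a whole number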;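 also: rat C6 glioma host cells with rolipram phosphodiesterase inhibitor present; the protocol text gives 20 µM as final concentration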
T cell HTS = T cell immune modulation candidate; AID 2052; response (vesicle binding), % at 7 µM; 2C CD8+ T cell-vesicle binding, flow cytometry; stronger effect = lower value; actives 0.068% (n = 330,000);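 active = response, share of CD8 T cells binding vesicles, and their 90th percentile fluorescence all below set limits, cut at about 80% in these data, passing the limit was not always enough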;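 also: values below 100% mean blocked vesicle binding to the CD8+ T cells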
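material = purified 2C TCR transgenic mouse naive CD8+ T cells | controls = Unloaded micro-vesicles (low), QL9 vesicles with 0.7% DMSO (high) | detection = cytometric PE anti-B7-1 and Alexa647 anti-CD8 signals after 1% paraformaldehyde fixation | incubation = binding step 1.5 h, 37 °C, antibody labelling 20 min, ice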
EP2 confirm = EP2 receptor cAMP induction, counter-screens negative. calls only at 20 µM (by protocol). C6 glioma EP2 cells, cAMP HTRF induction; plus low (about EC15) PGE2 agonist. shares compounds with EP2 modulator. actives 47% (n = 1,300);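 active = cAMP induction above 50% in the main assay while under 30% in all four parallel counter assays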;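 also: rat C6 glioma cells stably expressing human EP2 receptor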
Hits are given with their value; – = inactive; · = not tested or not shown; + = active, no number; ! = repeats disagree.

SMILES	MC4R antag cAMP	EP2 modulator	Granule exo inh	MC4R barr agon	EP2 antag	T cell HTS	EP2 confirm
O=S(=O)(Nc1ccccc1N1CCCCC1)c1ccc(Cl)s1	–	69	–	–	–	–	–
Cc1ccc(NC(=O)c2cc(C(C)(C)C)nn2Cc2ccccc2)cc1	–	–	–	–	–	–	·
CCOC(=O)c1c(N)sc(-c2ccccc2)c1C	–	73	–	–	–	–	–
Cc1ccc(-n2c(-c3ccccc3)c[nH]c2=S)cc1	–	–	–	–	–	–	·
CCOC(=O)c1cnc2c(c(C)nn2C)c1Oc1ccc(Cl)cc1	–	67	–	–	–	–	+
CCOC(=O)c1ccccc1NC(=O)C1COc2ccccc2O1 (configuration not stated)	–	72	–	–	–	–	+
CN(C)c1nc(-c2ccccc2)c2cnn(Cc3ccccc3)c2n1	–	73	–	–	–	–	+
Cn1cc(C2=C(c3ccc(Cl)cc3Cl)C(=O)NC2=O)c2ccccc21	–	75	–	–	–	–	+
Cc1ccc(-c2cccc(C(=O)NCc3ccccc3)n2)c2ccccc12	–	66	–	–	–	–	+
CC(C)(C)C1CCC(=NNc2ccc(S(N)(=O)=O)cc2[N+](=O)[O-])CC1 (configuration not stated)	–	68	–	–	–	–	+
CCOC(=O)c1c(-c2ccccc2)oc2ccc(OC)cc12	–	69	–	–	–	–	+
CC(C)[C@H](NS(=O)(=O)c1ccccc1)C(=O)OCC(=O)Nc1ccccc1Sc1ccccc1	–	–	–	–	–	–	·
Cc1ccc(-n2cc(CNCCc3cscn3)c(-c3ccc(F)cc3)n2)cc1	–	–	–	–	–	–	·
Cc1onc(-c2ccccc2Cl)c1C(=O)NCc1ccc(N2CCCC2=O)cc1	–	–	–	–	–	–	·
CCOc1ccc(OCC(O)CNC2CCN(Cc3ccccc3)CC2)cc1 (configuration not stated)	–	–	–	–	–	–	·
C=CCc1cc(C=O)cc(OC)c1OCc1c(Cl)cccc1Cl	–	92	–	–	–	–	+
O=C(Nc1ccc(Nc2ccccc2)cc1)c1cc([N+](=O)[O-])ccc1Cl	–	·	–	–	·	–	·
Cc1ccc(-c2cc(-c3ccccc3)c3c(N)c(S(C)(=O)=O)sc3n2)cc1	–	–	–	–	–	–	·
COc1ccc(NC(=O)COc2ccccc2)cc1Cl	–	·	–	–	·	–	·
Cc1oncc1-c1csc(-c2ccccc2Cl)n1	–	69	–	–	–	–	+
CC1(C)N=c2ccc([N+](=O)[O-])c(N)c2=[N+]1[O-]	–	–	–	–	–	–	·
COc1ccc(C(=O)N2N=C(c3ccccc3)CC2(O)C(F)(F)F)cc1 (configuration not stated)	–	83	–	–	–	·	+
COC(=O)c1cc(Br)c(=O)n(-c2nccs2)c1	–	65	–	–	–	–	–
CCC(=O)N(CC)c1nc(-c2cc(OC)ccc2OC)cs1	–	78	–	–	–	–	+
Cc1ccc(N=C(N)N=C(N)N)cc1	–	–	–	–	–	–	·
Cc1ccc(NC(=O)NC2C(NC(=O)Nc3ccc(C)cc3)N(C)C(=O)N2C)cc1 (configuration not stated)	–	–	–	–	–	–	·
CC(C)(Oc1ccc(Cl)cc1)C(=O)N(Cc1ccccc1)c1ccccn1	–	68	–	–	–	–	+
Cc1[nH]nc2c1C(c1cc(COc3ccc(F)cc3)c(C)s1)C(C#N)=C(N)O2 (configuration not stated)	·	–	·	·	–	·	·
